Results as given in ChEMBL document CHEMBL1121619, “Demethyl analogues of psychoactive methoxyphenalkylamines: synthesis and serotonin receptor affinities” (J Med Chem, 1980).

Experiments:
[1] = biological target: T1, 5-hydroxytryptamine receptor 2B (Rattus norvegicus, UniProt P30994); test: Antagonistic against 5-hydroxytryptamine 2B receptor; type: functional; conditions: read-out: pA2 (converted)
[2] = biological target: T1, 5-hydroxytryptamine receptor 2B; test: Antagonistic activity against 5-hydroxytryptamine 2B receptor obtained from rat stomach fundus preparation; type: functional, tissue-based; conditions: read-out: pA2 (converted)
Rattus norvegicus [3] = test: Compound was tested for its activity for maximal correct- drug lever responding at doses 2 mg/Kg in rat; Range 0-8%; type: functional
Summary of the method: (§1)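 Rats were trained in a two-lever drug discrimination procedure to tell 5-methoxy-N,N-dimethyltryptamine hydrogen oxalate (1.5 mg/kg) from saline. Each challenge dose was given to three to six rats, and the percentage of drug-lever responding was recorded.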

Rattus norvegicus [4] = test: Compound was tested for its activity for maximal correct- drug lever responding at doses 3 mg/Kg in rat; Range 0-8%; type: functional; summary of the method: as §1
Rattus norvegicus [5] = test: Compound was tested for its activity for maximal correct- drug lever responding at doses 5 mg/Kg in rat; Range 0-8%; type: functional; summary of the method: as §1
[6] = biological target: Serotonin (5-HT) receptor; test: (§2) Antagonistic activity of corresponding methoxy compound against serotonin 5-HT receptor; type: functional
[7] = biological target: T1, 5-hydroxytryptamine receptor 2B; test: as §2; type: functional; conditions: read-out: pA2 (converted)

T1 sequence (P30994 whole entry): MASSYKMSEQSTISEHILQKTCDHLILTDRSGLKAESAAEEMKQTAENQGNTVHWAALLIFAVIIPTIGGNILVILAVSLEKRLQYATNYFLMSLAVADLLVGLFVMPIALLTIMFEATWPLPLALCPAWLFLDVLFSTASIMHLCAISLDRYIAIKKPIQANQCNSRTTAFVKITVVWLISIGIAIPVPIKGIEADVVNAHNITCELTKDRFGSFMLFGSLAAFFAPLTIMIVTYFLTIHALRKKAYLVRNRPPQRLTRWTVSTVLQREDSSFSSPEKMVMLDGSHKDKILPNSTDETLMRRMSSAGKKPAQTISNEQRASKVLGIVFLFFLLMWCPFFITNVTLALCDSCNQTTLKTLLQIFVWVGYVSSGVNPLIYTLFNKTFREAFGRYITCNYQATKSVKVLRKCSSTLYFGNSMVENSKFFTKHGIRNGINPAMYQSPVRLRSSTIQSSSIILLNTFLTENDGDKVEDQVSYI

SMILES | Kb [1] | Kb [2] | further results
COc1ccc(CC(C)N)c(O)c1 (centres undefined) | 2.51 µM |  | 
COc1ccc(O)c(CCN)c1 | 0.141 µM | 0.0794 µM | 
COc1cc(CC(C)N)ccc1O (stereo not drawn) [3-O-METHYL-ALPHA-METHYLDOPAMINE] | 3.55 µM | 6.46 µM | 
COc1ccc(O)c(CC(C)N(C)C)c1 (centres undefined) | 0.316 µM | 0.166 µM | 
COc1cc(C)c(O)cc1CC(C)N (centres undefined) | 0.0759 µM | 0.0123 µM | Activity (Rattus norvegicus [3]): 0%; Activity (Rattus norvegicus [4]): 0%; Activity (Rattus norvegicus [5]): 0%
COc1ccc(O)c(CCN(C)C)c1 | 0.302 µM | 0.145 µM | 
COc1cc(CC(C)N)c(O)cc1C (centres undefined) | 0.0759 µM | 0.0363 µM | 
NCCc1ccccc1O |  |  | pA2 [6]: 5.52
COc1ccc(OCc2ccccc2)c(CCN(C)C)c1 | 0.302 µM | 3.63 µM | 
COc1ccc(CC(C)N)cc1O (centres undefined) | 3.55 µM | 0.135 µM | 
COc1ccc(O)c(CC(C)N)c1 (centres undefined) | 0.148 µM | 0.1 µM | 
NCCc1ccc(O)cc1 [TYRAMINE] |  |  | Kb [7]: 7.94 µM
